Columns and labels:
Format in all cases: functional
BT-549 = assay: Cytotoxicity against human BT549 cells assessed as cell growth at 10^-5 M after 48 hrs by SRB assay; details: BT-549, 48 h, read-out: Activity
Method in brief: (§1)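 NCI-60 screen: lines kept in RPMI 1640 with 5% FBS, seeded at 5000–40,000 cells/well by doubling time, preincubated 24 h at 37 °C in 5% CO2. Time-zero plates TCA-fixed at drug addition. DMSO stocks diluted in medium, 48 h exposure. Fixation in cold TCA (final 10% adherent, 16% suspension), 0.4% SRB stain, solubilised in 10 mM Tris base, A515. Percent growth computed against control and time-zero.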

[1] = Cytotoxicity against human Hs 578T cells assessed as cell growth at 10^-6 M after 48 hrs by SRB assay; details: read-out: Activity
Method in brief: (§2)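 NCI-60 five-dose screen. Cells were grown in RPMI 1640 with 5% FBS and seeded at 5000–40,000 cells/well according to doubling time. They were pre-incubated 24 h at 37 °C in 5% CO₂, and time-zero (Tz) plates were TCA-fixed at drug addition. Five 10-fold dilutions of DMSO stock were applied for 48 h. Read-out was SRB staining, 515 nm absorbance, with percent growth calculated versus Tz and untreated control.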

RXF 393 = assay: Cytotoxicity against human RXF393 cells assessed as cell growth at 10^-4 M after 48 hrs by SRB assay; details: RXF 393, 48 h, read-out: Activity
[2] = Cytotoxicity against human RPMI8266 cells assessed as cell growth at 10^-4 M after 48 hrs by SRB assay; details: RPMI8266, 48 h, read-out: Activity
HCC 2998 [3] = assay: Cytotoxicity against human HCC2998 cells assessed as cell growth at 10^-6 M after 48 hrs by SRB assay; details: HCC 2998, 48 h, read-out: Activity; method in brief: as §2
HL-60 = assay: Cytotoxicity against human HL60 cells assessed as cell growth at 10^-8 M after 48 hrs by SRB assay; details: HL-60, 48 h, read-out: Activity; method in brief: as §2
786-0 = assay: Growth inhibition of human 786-0 cells after 48 hrs by SRB assay; details: 786-0, 48 h
Method in brief: (§3)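 Same 48 h NCI-60 five-dose SRB protocol. Adherent lines were fixed with cold TCA at 10% final; suspension lines such as CCRF-CEM were fixed with 16% final TCA. Stain was 0.4% SRB in 1% acetic acid for 10 min, solubilized in 10 mM Tris base and read at 515 nm. GI50 came from log concentration–growth curves, solving [(Ti−Tz)/(C−Tz)]×100 = 50.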

HCT-15 = assay: Cytotoxicity against human HCT15 cells assessed as cell growth at 10^-7 M after 48 hrs by SRB assay; details: HCT-15, 48 h, read-out: Activity; method in brief: as §2
OVCAR-8 = assay: Cytotoxicity against human OVCAR8 cells assessed as cell growth at 10^-6 M after 48 hrs by SRB assay; details: OVCAR-8, 48 h, read-out: Activity
OVCAR-5 [4] = assay: Cytotoxicity against human OVCAR5 cells assessed as cell growth at 10^-8 M after 48 hrs by SRB assay; details: OVCAR-5, 48 h, read-out: Activity
U-251 = assay: Growth inhibition of human U251 cells after 48 hrs by SRB assay; details: U-251, 48 h
Method in brief: (§4)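 Adherent NCI-60 lines grown in RPMI 1640 with 5% FBS, seeded at 5000–40,000 cells/well, and preincubated 24 h at 37 °C, 5% CO2. Compound, stocked in DMSO, given either once at 10^-5 M or at five 10-fold dilutions for 48 h. Cells fixed with cold TCA (final 10%), stained with 0.4% SRB, and read at 515 nm. GI50 taken as 50% reduction in net protein increase versus time-zero and control plates.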

SNB-75 = assay: Cytotoxicity against human SNB75 cells assessed as cell growth at 10^-7 M after 48 hrs by SRB assay; details: SNB-75, 48 h, read-out: Activity
NCI-H322M = assay: Growth inhibition of human NCI-H322M cells after 48 hrs by SRB assay; details: for CC50: read-out: LC50 (the source's name); method in brief: as §4
SW-620 = assay: Cytotoxicity against human SW620 cells assessed as cell growth at 10^-7 M after 48 hrs by SRB assay; details: SW-620, 48 h, read-out: Activity
NCI-H226 = assay: Cytotoxicity against human NCI-H226 cells assessed as cell growth at 10^-6 M after 48 hrs by SRB assay; details: NCI-H226, 48 h, read-out: Activity
SN12C = assay: Cytotoxicity against human SN12C cells assessed as cell growth at 10^-8 M after 48 hrs by SRB assay; details: read-out: Activity
NCI-H460 = assay: Cytotoxicity against human NCI-H460 cells assessed as cell growth at 10^-8 M after 48 hrs by SRB assay; details: NCI-H460, 48 h, read-out: Activity
HCT-116 [5] = assay: Growth inhibition of human HCT116 cells after 48 hrs by SRB assay; details: HCT-116, 48 h; method in brief: as §4
HCT-116 [6] = assay: Cytotoxicity against human HCT116 cells assessed as cell growth at 10^-5 M after 48 hrs by SRB assay; details: HCT-116, 48 h, read-out: Activity; method in brief: as §2
Malme-3M = assay: Growth inhibition of human MALME-3M cells after 48 hrs by SRB assay; details: for CC50: read-out: LC50 (the source's name); method in brief: as §4
OVCAR-5 [7] = assay: Growth inhibition of human OVCAR5 cells after 48 hrs by SRB assay; details: OVCAR-5, 48 h; method in brief: as §4
MDA-MB-468 = assay: Cytotoxicity against human MDA-MB-468 cells assessed as cell growth at 10^-6 M after 48 hrs by SRB assay; details: MDA-MB-468, 48 h, read-out: Activity
ACHN = assay: Cytotoxicity against human ACHN cells assessed as cell growth at 10^-6 M after 48 hrs by SRB assay; details: read-out: Activity; method in brief: as §1
DU-145 = assay: Growth inhibition of human DU145 cells after 48 hrs by SRB assay; details: DU-145, 48 h; method in brief: as §3
HCC 2998 [8] = assay: Cytotoxicity against human HCC2998 cells assessed as cell growth at 10^-7 M after 48 hrs by SRB assay; details: HCC 2998, 48 h, read-out: Activity; method in brief: as §2
MCF7 = assay: Cytotoxicity against human MCF7 cells assessed as cell growth at 10^-8 M after 48 hrs by SRB assay; details: MCF7, 48 h, read-out: Activity
A498 = assay: Cytotoxicity against human A498 cells assessed as cell growth at 10^-6 M after 48 hrs by SRB assay; details: A498, 48 h, read-out: Activity; method in brief: as §1
EKVX = assay: Growth inhibition of human EKVX cells after 48 hrs by SRB assay; method in brief: as §4

## COc1ccc(-c2nn3cc(-c4cccc(N)c4)nc3s2)cc1
BT-549
  growth at 10 µM: 24%
[1]
  growth at 1 µM: 76%
RXF 393
  growth at 100 µM: -90%
[2]
  growth at 100 µM: -8%
HCC 2998 [3]
  growth at 1 µM: 84%
HL-60
  growth at 0.01 µM: 103%
786-0
  GI50: 4.7 µM
  LC50: 42.9 µM
  TGI: 15.9 µM
HCT-15
  growth at 0.1 µM: 106%
OVCAR-8
  growth at 1 µM: 94%
OVCAR-5 [4]
  growth at 0.01 µM: 103%
U-251
  GI50: 7.65 µM
  LC50: > 100 µM
  TGI: 52.1 µM
SNB-75
  growth at 0.1 µM: 74%
NCI-H322M
  GI50: 7.15 µM
  TGI: 87.2 µM
  CC50: > 100 µM
SW-620
  growth at 0.1 µM: 95%
NCI-H226
  growth at 1 µM: 58%
SN12C
  growth at 0.01 µM: 91%
NCI-H460
  growth at 0.01 µM: 100%
HCT-116 [5]
  GI50: 3510 nM
  LC50 (50% lethal concentration): 41.4 µM
  TGI: 14.2 µM
HCT-116 [6]
  growth at 10 µM: 16%
Malme-3M
  GI50: 1740 nM
  TGI: 6.5 µM
  CC50: 47.3 µM
OVCAR-5 [7]
  GI50: 8.54 µM
  LC50: > 100 µM
  TGI: 47.1 µM
MDA-MB-468
  growth at 1 µM: 68%
ACHN
  growth at 1 µM: 93%
DU-145
  GI50: 6.79 µM
  LC50 (lethal concentration 50): > 100 µM
  TGI: 31.7 µM
HCC 2998 [8]
  growth at 0.1 µM: 96%
MCF7
  growth at 0.01 µM: 86%
A498
  growth at 1 µM: 53%
EKVX
  GI50: 1010 nM
  LC50 (concentration killing 50% of cells): > 100 µM
  TGI: 12.8 µM

## COc1ccc(-c2nn3cc(-c4ccc(O)cc4O)nc3s2)cc1
BT-549
  growth at 10 µM: 12%
[1]
  growth at 1 µM: 71%
RXF 393
  growth at 100 µM: -63%
[2]
  growth at 100 µM: 3%
HCC 2998 [3]
  growth at 1 µM: 78%
HL-60
  growth at 0.01 µM: 96%
786-0
  GI50: 1.72 µM
  TGI: 3.43 µM
HCT-15
  growth at 0.1 µM: 92%
OVCAR-8
  growth at 1 µM: 81%
OVCAR-5 [4]
  growth at 0.01 µM: 92%
U-251
  GI50: 1.7 µM
  LC50: > 100 µM
  TGI: 4.48 µM
SNB-75
  growth at 0.1 µM: 68%
NCI-H322M
  GI50: 3.23 µM
  TGI: > 100 µM
  CC50: > 100 µM
SW-620
  growth at 0.1 µM: 96%
NCI-H226
  growth at 1 µM: 61%
SN12C
  growth at 0.01 µM: 99%
NCI-H460
  growth at 0.01 µM: 101%
HCT-116 [5]
  GI50: 1760 nM
  LC50 (50% lethal concentration): 8.25 µM
  TGI: 3.81 µM
HCT-116 [6]
  growth at 10 µM: -62%
Malme-3M
  GI50: 1320 nM
  TGI: 4.7 µM
  CC50: > 100 µM
OVCAR-5 [7]
  GI50: 3.43 µM
  LC50: > 100 µM
  TGI: > 100 µM
MDA-MB-468
  growth at 1 µM: 59%
ACHN
  growth at 1 µM: 100%
DU-145
  GI50: 4.37 µM
  LC50 (lethal concentration 50): > 100 µM
  TGI: > 100 µM
HCC 2998 [8]
  growth at 0.1 µM: 94%
MCF7
  growth at 0.01 µM: 92%
A498
  growth at 1 µM: 34%
EKVX
  GI50: 1950 nM
  LC50 (concentration killing 50% of cells): > 100 µM
  TGI: 41.2 µM

Reference: ChEMBL document CHEMBL2146441, “2,6-Disubstituted imidazo[2,1-b][1,3,4]thiadiazoles: search for anticancer agents” (2012)
